For assay [1], the target named is Prostaglandin E2 receptor EP4 subtype (Mus musculus, UniProt P32240). Description: Displacement of [3H]PGE2 from mouse EP4 receptor expressed in CHO cells after 60 mins by scintillation counter. The format is cell-based.
The target in assay [2] is Prostaglandin E2 receptor EP2 subtype (Mus musculus, UniProt Q62053). Description: Displacement of [3H]PGE2 from mouse EP2 receptor expressed in CHO cells after 60 mins by scintillation counter. The format is cell-based. On the technique in general: In a radioligand displacement assay an active substance lowers the binding of a labelled ligand.
The test system of assay [3] is Rattus norvegicus. Description: Inhibition of PGE2-induced uterine contraction in pregnant rat at 1 mg/kg, id. The format is functional. The conditions noted are these: route intraduodenal. Put shortly: (§1)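 Pregnant rats received test agent intraduodenally (0.3 or 1 mg/kg tested). Uterine contraction was induced with PGE2 and suppression scored as % inhibition. Each value is the mean of two experiments.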

Assay [4] concerns Rattus norvegicus. Description: Inhibition of PGE2-induced uterine contraction in pregnant rat at 0.3 mg/kg, id. Conditions: route intraduodenal. The class given is functional. The method in brief:
as §1

Assay [5] deals with T1, Prostaglandin E2 receptor EP1 subtype (Mus musculus, UniProt P35375).
T1 sequence (P35375 whole entry): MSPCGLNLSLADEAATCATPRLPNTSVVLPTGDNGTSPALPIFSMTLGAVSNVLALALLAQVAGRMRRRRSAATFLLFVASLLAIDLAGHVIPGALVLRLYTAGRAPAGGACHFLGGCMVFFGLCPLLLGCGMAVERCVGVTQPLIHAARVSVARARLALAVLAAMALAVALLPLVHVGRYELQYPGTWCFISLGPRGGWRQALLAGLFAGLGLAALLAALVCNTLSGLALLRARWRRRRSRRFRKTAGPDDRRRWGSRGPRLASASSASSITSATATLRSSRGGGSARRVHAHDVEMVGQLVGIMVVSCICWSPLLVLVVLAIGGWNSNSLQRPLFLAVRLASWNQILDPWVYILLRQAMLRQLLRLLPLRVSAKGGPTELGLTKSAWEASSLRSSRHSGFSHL
Nature of the assay: Displacement of [3H]PGE2 from mouse EP1 receptor expressed in CHO cells after 60 mins by scintillation counter. The class given is cell-based.

Assay [6] relates to Rattus norvegicus. Nature of the assay: Inhibition of PGE2-induced uterine contraction in pregnant rat at 3 mg/kg, po after 4 hrs. The class given is functional.
In assay [7] the target is T2, Prostaglandin E2 receptor EP3 subtype (Mus musculus, UniProt P30557).
T2 sequence (P30557 whole entry): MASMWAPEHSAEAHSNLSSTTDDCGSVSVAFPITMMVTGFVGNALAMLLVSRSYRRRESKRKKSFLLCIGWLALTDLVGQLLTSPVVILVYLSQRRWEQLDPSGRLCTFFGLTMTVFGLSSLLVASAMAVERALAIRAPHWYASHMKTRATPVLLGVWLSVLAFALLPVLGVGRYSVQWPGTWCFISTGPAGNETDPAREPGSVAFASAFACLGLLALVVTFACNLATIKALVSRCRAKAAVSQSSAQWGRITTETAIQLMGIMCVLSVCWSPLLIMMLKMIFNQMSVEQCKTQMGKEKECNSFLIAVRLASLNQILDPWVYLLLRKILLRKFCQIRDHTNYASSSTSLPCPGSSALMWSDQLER
Description: Antagonist activity at mouse EP3 receptor expressed in CHO cells assessed as inhibition of PGE2-induced increase in intracellular calcium level after 1 hr by FDSS in presence of 1% bovine serum albumin. The class given is functional, cell-based. In general terms: Calcium assays in cells follow changes in intracellular calcium, usually with a dye or a luminescent sensor.

Assay [8] concerns the target T2, Prostaglandin E2 receptor EP3 subtype. Description: Displacement of [3H]PGE2 from mouse EP3 receptor expressed in CHO cells after 60 mins by scintillation counter. The class given is cell-based.
Assay [9] concerns Rattus norvegicus. Nature of the assay: Inhibition of PGE2-induced uterine contraction in id dosed pregnant rat. The class given is functional, organism-based. The method in brief: as §1

A value given as a limit tells only on which side of the number the result lay.

A word on the Ki: it is the equilibrium dissociation constant of an inhibitor or competing ligand from its target. Read a high Ki as weaker binding. As a reminder, the inhibition in vivo is the drop in the measured response relative to a control, in per cent. Read a low inhibition in vivo as little suppression. In general, IC50 refers to the concentration at which inhibition is half-maximal.

Chain of Prostaglandin E2 receptor EP4 subtype (P32240 whole entry): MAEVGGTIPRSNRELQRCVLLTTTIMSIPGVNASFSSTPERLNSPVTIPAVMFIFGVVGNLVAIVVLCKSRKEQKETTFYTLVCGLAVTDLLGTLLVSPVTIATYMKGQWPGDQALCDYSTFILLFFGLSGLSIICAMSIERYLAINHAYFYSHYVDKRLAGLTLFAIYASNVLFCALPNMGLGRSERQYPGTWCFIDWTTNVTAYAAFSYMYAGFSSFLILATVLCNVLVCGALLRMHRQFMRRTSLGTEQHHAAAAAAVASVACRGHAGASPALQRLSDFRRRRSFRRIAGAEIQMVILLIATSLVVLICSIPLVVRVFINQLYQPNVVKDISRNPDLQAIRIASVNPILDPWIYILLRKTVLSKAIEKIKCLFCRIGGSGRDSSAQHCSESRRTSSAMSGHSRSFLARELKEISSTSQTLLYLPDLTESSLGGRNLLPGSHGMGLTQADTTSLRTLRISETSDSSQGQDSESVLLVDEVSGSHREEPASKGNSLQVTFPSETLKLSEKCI
Chain of Prostaglandin E2 receptor EP2 subtype (Q62053 whole entry): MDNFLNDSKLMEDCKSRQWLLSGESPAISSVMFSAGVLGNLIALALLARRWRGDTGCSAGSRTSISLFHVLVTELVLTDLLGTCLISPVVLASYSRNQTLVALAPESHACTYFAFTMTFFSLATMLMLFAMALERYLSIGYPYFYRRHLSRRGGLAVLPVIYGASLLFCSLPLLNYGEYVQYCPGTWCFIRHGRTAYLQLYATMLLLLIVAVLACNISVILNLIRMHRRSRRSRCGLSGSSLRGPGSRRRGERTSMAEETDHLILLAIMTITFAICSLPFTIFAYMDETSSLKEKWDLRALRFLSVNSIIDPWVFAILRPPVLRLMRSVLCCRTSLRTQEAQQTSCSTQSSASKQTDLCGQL

Consider `N#Cc1cccc(OCc2ccc(CCC(=O)NS(=O)(=O)c3ccc(F)c(F)c3)c(OCCc3ccc4ccccc4c3)c2)c1`, for which the Ki is 2300 nM in [1], greater than 10000 nM in [2], greater than 10000 nM in assay [5] and 0.51 nM in assay [8]. The compound also returned an inhibition in vivo at 1 mg/kg in the assay with Rattus norvegicus [3] of 92%. The inhibition in vivo at 0.3 mg/kg with Rattus norvegicus [4] was determined as 50%. Further, the inhibition in vivo at 3 mg/kg in the assay on Rattus norvegicus [6] was found to be 66%. In [7], the IC50 came to 24 nM.

Take `O=C(CCc1ccc(CN2CCOCC2)cc1OCCc1ccc2ccccc2c1)NS(=O)(=O)c1ccc(F)c(F)c1`: the Ki in [1] was greater than 10000 nM; in assay [2], greater than 10000 nM; in [5] it was 5000 nM; in [8], 1.2 nM. The compound also showed an inhibition in vivo at 1 mg/kg in the assay with Rattus norvegicus [3] of 35%. In assay [7], the IC50 stood at 47 nM.

`O=C(CCc1ccc(Cn2cccn2)cc1OCCc1ccc2ccccc2c1)NS(=O)(=O)c1ccc(Cl)c(Cl)c1`: in assay [7], the IC50 came to 7.8 nM. Further, in assay [8], affinity was put at a Ki of 0.45 nM.

As for `Cc1ccc(S(=O)(=O)NC(=O)CCc2ccc(Cn3cccn3)cc2OCCc2ccc3ccccc3c2)o1`, in assay [7], the IC50 was found to be 88 nM. The compound also returned a Ki in assay [8] of 0.58 nM.

`O=C(CCc1ccc(Cn2cccn2)cc1OCCc1ccc2ccccc2c1)NS(=O)(=O)c1ccccn1`: in assay [7], the IC50 turned out to be 190 nM. This compound came in with a Ki in assay [8] of 1.6 nM.

On to `Cc1ccc(S(=O)(=O)NC(=O)CCc2ccc(Cn3cccn3)cc2OCCc2ccc3ccccc3c2)cc1Cl`, for which the IC50 in [7] amounted to 10 nM. In assay [8], this compound yielded a Ki of 0.43 nM.

As to `CN(C)Cc1ccc(CCC(=O)NS(=O)(=O)c2ccc(F)c(F)c2)c(OCCc2ccc3ccccc3c2)c1`, the Ki in assay [1] was greater than 10000 nM; in assay [2], greater than 10000 nM; in assay [5] it was greater than 10000 nM; in assay [8], 8.2 nM. Moreover, the inhibition in vivo at 1 mg/kg with Rattus norvegicus [3] is 32%. Further, the IC50 in assay [7] is 24 nM.

With `O=C(NCc1ccc(Cn2cccn2)cc1OCCc1ccc2ccccc2c1)NS(=O)(=O)c1ccccc1`, in assay [7], the IC50 is 820 nM. In assay [8], this compound returned a Ki of 15 nM.

As to `O=C(NS(=O)(=O)CCc1ccc(Cn2cccn2)cc1OCCc1ccc2ccccc2c1)c1ccccc1`, the IC50 in [7] was greater than 10000 nM. This compound gave a Ki in assay [8] of 140 nM.

In the case of `CS(=O)(=O)NC(=O)CCc1ccc(Cn2cccn2)cc1OCCc1ccc2ccccc2c1`, the IC50 in [7] is greater than 10000 nM. For the same compound, the Ki in assay [8] is 22 nM.

As for `O=C(CCc1ccc(Cn2cccn2)cc1OCCc1ccc2ccccc2c1)NS(=O)(=O)c1ccccc1`, the IC50 in [7] was found to be 140 nM. Also, affinity in assay [8] was put at a Ki of 0.5 nM.

With `O=C(CCc1ccc(Cn2cccn2)cc1OCCc1ccc2ccccc2c1)NS(=O)(=O)c1cccnc1`, the IC50 in assay [7] amounted to 150 nM. In addition, in assay [8], the Ki stood at 1 nM.

For the compound `CN(CCOc1cc(Cn2cccn2)ccc1CCC(=O)NS(=O)(=O)c1ccc(F)c(F)c1)c1ccccc1`, the Ki was 3500 nM in [1], greater than 10000 nM in [2], 260 nM in assay [5] and 0.12 nM in assay [8]. In addition, at 1 mg/kg the inhibition in vivo with Rattus norvegicus [3] was 50%. Further, the IC50 in assay [7] is 3.8 nM.

Consider `O=C(CCc1ccc(Cn2cccn2)cc1OCCc1ccc2ccccc2c1)NS(=O)(=O)c1ccc(F)c(F)c1`, for which the Ki in [1] was 2400 nM; in assay [2], greater than 10000 nM; in [5], 2100 nM; in assay [8] it was 0.086 nM. Also, in the assay with Rattus norvegicus [3], the inhibition in vivo at 1 mg/kg was determined as 76%. In addition, 0.3 mg/kg produced 43% inhibition in vivo in the assay with Rattus norvegicus [4]. The inhibition result in the assay with Rattus norvegicus [9] was “Dose-dependent effect”. Moreover, the IC50 in [7] was determined as 1.2 nM.

On to `O=C(CCc1ccc(Cn2cccn2)cc1OCCc1ccccc1)NS(=O)(=O)c1ccc(F)c(F)c1`, for which the Ki in assay [1] is 2500 nM; in assay [2], greater than 10000 nM; in assay [5], 1300 nM; in assay [8] it was 0.2 nM. Also, at 1 mg/kg the inhibition in vivo with Rattus norvegicus [3] was 51%. Also, the inhibition in vivo at 0.3 mg/kg in the assay on Rattus norvegicus [4] amounted to 29%. Further, the IC50 in [7] came to 59 nM.

As for `Cc1cn(Cc2ccc(Cl)cc2Cl)c2c(/C=C/C(=O)NS(=O)(=O)c3cc(Cl)c(Cl)s3)cc(F)cc12`, in the assay with Rattus norvegicus [6], the inhibition in vivo at 3 mg/kg worked out at 70%.

As for `Cc1csc(S(=O)(=O)NC(=O)CCc2ccc(Cn3cccn3)cc2OCCc2ccc3ccccc3c2)n1`, the IC50 in assay [7] turned out to be 110 nM. Besides, the Ki in [8] is 0.35 nM.

On to `O=C(CCc1ccc(Cn2cccn2)cc1OCCc1cccc(N2CCOCC2)c1)NS(=O)(=O)c1ccc(F)c(F)c1`, for which the Ki is 3700 nM in assay [1], greater than 10000 nM in [2], 560 nM in assay [5] and 0.54 nM in assay [8]. This compound also returned an inhibition in vivo at 1 mg/kg with Rattus norvegicus [3] of 33%. The IC50 in [7] turned out to be 6.4 nM.

On to `O=C(CCc1ccc(Cn2cccn2)cc1OCCOc1ccccc1)NS(=O)(=O)c1ccc(F)c(F)c1`, for which the Ki in assay [1] was greater than 10000 nM; in assay [2], greater than 10000 nM; in [5], 2800 nM; in assay [8], 0.27 nM. Besides, in the assay with Rattus norvegicus [3], the inhibition in vivo at 1 mg/kg is 28%. For the same compound, the IC50 in [7] is 51 nM.

For the compound `O=C(CCc1ccc(COc2cccnc2)cc1OCCc1ccc2ccccc2c1)NS(=O)(=O)c1ccc(F)c(F)c1`, the Ki in [1] was 710 nM; in assay [2], greater than 10000 nM; in [5] it was 1700 nM; in assay [8], 0.16 nM. In the assay with Rattus norvegicus [3], this compound came in with an inhibition in vivo at 1 mg/kg of 71%. Besides, in the assay with Rattus norvegicus [4], the inhibition in vivo at 0.3 mg/kg was 44%. In assay [7], the IC50 is 0.4 nM.

For `N#Cc1cccc(S(=O)(=O)NC(=O)CCc2ccc(Cn3cccn3)cc2OCCc2ccc3ccccc3c2)c1`, the IC50 in assay [7] stood at 18 nM. Further, the affinity in assay [8], expressed as Ki, was 0.065 nM.

For the compound `O=C(CCc1ccc(Cn2cccn2)cc1OCCc1ccc2ccccc2c1)NS(=O)(=O)c1ccc(F)c(Cl)c1`, the IC50 in assay [7] worked out at 5.5 nM. For the same compound, the affinity in assay [8], expressed as Ki, was 0.22 nM.

As to `O=C(O)CCc1ccc(Cn2cccn2)cc1OCCc1ccc2ccccc2c1`, the Ki in assay [8] worked out at 21 nM. That is a double-digit nanomolar value.

These data come from ChEMBL document CHEMBL1156219, “Discovery of novel N-acylsulfonamide analogs as potent and selective EP3 receptor antagonists” (Bioorg Med Chem Lett, 2010).
